Results from ChEMBL document CHEMBL4725428 (ACS Med Chem Lett, 2020).
The source made the active and inactive calls. No cut-off for these calls is given here.

Legend:
[1] = target: T1, Protein cereblon/Focal adhesion kinase 1 (Homo sapiens, UniProt Q05397+Q96SW2); test: Protac activity at CRBN/FAK in human PA1 cells assessed as induction of FAK degradation at 10 nM incubated for 8 hrs by Western blot analysis relative to control; assay type: cell-based; settings: PA-1
Outline: (§1)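 PA1 cells were treated at the indicated doses for 8 h, and FAK was quantified from immunoblots relative to untreated control. Data come from three independent experiments.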

[2] = target: T1, Protein cereblon/Focal adhesion kinase 1; test: Protac activity at CRBN/FAK in human PA1 cells assessed as induction of FAK degradation at 1 nM incubated for 8 hrs by Western blot analysis relative to control; assay type: cell-based; settings: PA-1; outline: as §1
[3] = target: T2, Protein cereblon/Focal adhesion kinase 1 (Mus musculus) (UniProt P34152+Q8C7D2); test: Protac activity at CRBN/FAK in mouse TM3 cells assessed as reduction in FAK autophosphorylation at tyr 397 residue at <1 nM after 8 hrs by Western blot analysis; assay type: cell-based; settings: dose nM <1, time 8.0 hrs
Outline: (§2)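 TM3 cells were treated at the indicated doses for 8 h, then immunoblotted for FAK phosphorylated at Tyr397.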

[4] = target: T1, Protein cereblon/Focal adhesion kinase 1; test: Protac activity at CRBN/FAK in human PA1 cells assessed as FAK degradation at 1 to 100 nM after 8 hrs in presence of 10 uM pomalidomide; assay type: cell-based; settings: PA-1, dose nM 1-100, time 8.0 hrs
Outline: (§3)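 For ligand competition, PA1 cells were treated for 8 h with the degrader (1, 10 or 100 nM) alone, or with excess CRBN ligand pomalidomide (10 μM) or FAK ligand PF562271 (10 μM), alone or combined. FAK was read by immunoblot.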

[5] = target: T1, Protein cereblon/Focal adhesion kinase 1; test: Protac activity at CRBN/FAK in human PA1 cells assessed as FAK degradation at 1 to 100 nM after 8 hrs in presence of 10 uM PF562271; assay type: cell-based; settings: PA-1, dose nM 1-100, time 8.0 hrs; outline: as §3
[6] = target: T1, Protein cereblon/Focal adhesion kinase 1; test: Protac activity at CRBN/FAK in human PA1 cells assessed as reduction FAK degradation at 1 to 100 nM after 8 hrs in presence of 5 uM MG132; assay type: cell-based; settings: PA-1, dose nM 1-100, time 8.0 hrs
Outline: (§4)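 To test proteasome dependence, PA1 cells received the degrader (1, 10 or 100 nM) for 8 h, either alone or together with MG132 (5 μM) or carfilzomib (5 μM). Each inhibitor was also given alone. FAK was assessed by immunoblot.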

[7] = target: T1, Protein cereblon/Focal adhesion kinase 1; test: Protac activity at CRBN/FAK in human PA1 cells assessed as reduction FAK degradation at 1 to 100 nM after 8 hrs in presence of 5 uM carfilzomib; assay type: cell-based; settings: PA-1, dose nM 1-100, time 8.0 hrs; outline: as §4
[8] = target: Protein cereblon/Focal adhesion kinase 1 (Mus musculus, UniProt P34152+Q8C7D2); test: Protac activity at CRBN/FAK in mouse TM3 cells assessed as induction of FAK degradation after 8 hrs by Western blot analysis; assay type: cell-based
Outline: (§5)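 Each cell line was exposed to graded concentrations for 8 h, and FAK protein was detected by immunoblot. DC50 is the concentration giving half-maximal FAK degradation.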

[9] = target: T1, Protein cereblon/Focal adhesion kinase 1; test: Protac activity at CRBN/FAK in human PA1 cells assessed as induction of FAK degradation after 8 hrs by Western blot analysis; assay type: cell-based; settings: pa-1; outline: as §5
[10] = target: T1, Protein cereblon/Focal adhesion kinase 1; test: Protac activity at CRBN/FAK in human MDA-MB-436 cells assessed as induction of FAK degradation after 8 hrs by Western blot analysis; assay type: cell-based; outline: as §5
[11] = target: T1, Protein cereblon/Focal adhesion kinase 1; test: Protac activity at CRBN/FAK in human LNCAP cells assessed as induction of FAK degradation after 8 hrs by Western blot analysis; assay type: cell-based; outline: as §5
[12] = target: T1, Protein cereblon/Focal adhesion kinase 1; test: Protac activity at CRBN/FAK in human Ramos cells assessed as induction of FAK degradation after 8 hrs by Western blot analysis; assay type: cell-based; outline: as §5
[13] = target: T2, Protein cereblon/Focal adhesion kinase 1 (Mus musculus); test: Protac activity at CRBN/FAK in mouse TM3 cells assessed as reduction in FAK autophosphorylation at tyr 397 residue at 100 nM after 1 hr by Western blot analysis relative to control; assay type: cell-based; set-up: scale not given: the % may be the effect or the level left
Outline: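 In a time course, TM3 cells were exposed to 100 nM, and FAK and pFAK Tyr397 levels were followed by immunoblot at successive time points.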

[14] = target: T2, Protein cereblon/Focal adhesion kinase 1 (Mus musculus); test: Protac activity at CRBN/FAK in mouse TM3 cells assessed as reduction in FAK autophosphorylation at tyr 397 residue at 1 to 3000 nM after 8 hrs by Western blot analysis; assay type: cell-based; settings: dose nM 1-3000, time 8.0 hrs; outline: as §2
[15] = system: TM3; test: Antiproliferative activity against mouse TM3 cells assessed as effect on cell proliferation after 72 hrs by MTS assay; assay type: functional, cell-based
[16] = system: PA-1; test: Antiproliferative activity against human PA1 cells assessed as effect on cell proliferation after 72 hrs by MTS assay; assay type: functional, cell-based
[17] = system: MDA-MB-436; test: Antiproliferative activity against human MDA-MB-436 cells assessed as effect on cell proliferation after 72 hrs by MTS assay; assay type: functional, cell-based
[18] = system: LNCaP; test: Antiproliferative activity against human LNCAP cells assessed as effect on cell proliferation after 72 hrs by MTS assay; assay type: functional, cell-based
[19] = system: Ramos; test: Antiproliferative activity against human Ramos cells assessed as effect on cell proliferation after 72 hrs by MTS assay; assay type: functional, cell-based

Row | Structure (SMILES) | Activity [1] [%] | Activity [2] [%] | also measured
1 | CN(c1ncccc1CNc1ncc(C(F)(F)F)c(Nc2ccc(NC(=O)c3cn(CCOCCNc4cccc5c4C(=O)N(C4CCC(=O)NC4=O)C5=O)nn3)cc2)n1)S(C)(=O)=O (stereo not given) | 0 | 0 | –
2 | CN(c1ncccc1CNc1nc(Nc2ccc(NC(=O)c3cn(CCOCCOCCNc4cccc5c4C(=O)N(C4CCC(=O)NC4=O)C5=O)nn3)cc2)ncc1C(F)(F)F)S(C)(=O)=O (stereo not given) | 99 | 90 | Activity [3]: Active; Activity [4]: inactive; Activity [5]: inactive; Activity [6]: inactive; Activity [7]: inactive; DC50 [8]: 310 pM; DC50 [9]: 80 pM; DC50 [10]: 330 pM; DC50 [11]: 370 pM; DC50 [12]: 40 pM; Activity [13]: > 50%; Activity [14]: Active; Activity [15]: inactive; Activity [16]: inactive; Activity [17]: inactive; Activity [18]: inactive; Activity [19]: inactive
3 | CN(c1nccnc1CNc1nc(Nc2ccc(C(=O)NCc3cn(CCOCCNc4cccc5c4C(=O)N(C4CCC(=O)NC4=O)C5=O)nn3)cc2)ncc1C(F)(F)F)S(C)(=O)=O (stereo not given) | 71 | 37 | –
4 | CN(c1nccnc1CNc1nc(Nc2ccc(C(=O)NCc3cn(CCOCCOCCOCCNc4cccc5c4C(=O)N(C4CCC(=O)NC4=O)C5=O)nn3)cc2)ncc1C(F)(F)F)S(C)(=O)=O (stereo not given) | 22 | 5 | –
5 | CN(c1ncccc1CNc1ncc(C(F)(F)F)c(Nc2ccc(NC(=O)c3cn(CCOCCOCCOCCNc4cccc5c4C(=O)N(C4CCC(=O)NC4=O)C5=O)nn3)cc2)n1)S(C)(=O)=O (stereo not given) | 0 | 0 | –
6 | CN(c1nccnc1CNc1nc(Nc2ccc(NC(=O)c3cn(CCOCCNc4cccc5c4C(=O)N(C4CCC(=O)NC4=O)C5=O)nn3)cc2)ncc1C(F)(F)F)S(C)(=O)=O (stereo not given) | 90 | 32 | –
7 | CN(c1ncccc1CNc1nc(Nc2ccc(C(=O)NCc3cn(CCOCCOCCOCCNc4cccc5c4C(=O)N(C4CCC(=O)NC4=O)C5=O)nn3)cc2)ncc1C(F)(F)F)S(C)(=O)=O (stereo not given) | 30 | 10 | –
8 | CN(c1ncccc1CNc1nc(Nc2ccc(NC(=O)c3cn(CCOCCOCCOCCNc4cccc5c4C(=O)N(C4CCC(=O)NC4=O)C5=O)nn3)cc2)ncc1C(F)(F)F)S(C)(=O)=O (stereo not given) | 94 | 46 | –
9 | CN(c1ncccc1CNc1nc(Nc2ccc(C(=O)NCc3cn(CCOCCNc4cccc5c4C(=O)N(C4CCC(=O)NC4=O)C5=O)nn3)cc2)ncc1C(F)(F)F)S(C)(=O)=O (stereo not given) | 81 | 55 | –
10 | CN(c1ncccc1CNc1nc(Nc2ccc(NC(=O)c3cn(CCCCCOCCCc4cccc5c4C(=O)N(C4CCC(=O)NC4=O)C5=O)nn3)cc2)ncc1C(F)(F)F)S(C)(=O)=O (stereo not given) | 95 | 85 | –
11 | CN(c1ncccc1CNc1nc(Nc2ccc(C(=O)NCc3cn(CCOCCOCCNc4cccc5c4C(=O)N(C4CCC(=O)NC4=O)C5=O)nn3)cc2)ncc1C(F)(F)F)S(C)(=O)=O (stereo not given) | 65 | 40 | –
12 | CCN1C(=O)CCC(N2C(=O)c3cccc(NCCOCCOCCn4cc(C(=O)Nc5ccc(Nc6ncc(C(F)(F)F)c(NCc7cccnc7N(C)S(C)(=O)=O)n6)cc5)nn4)c3C2=O)C1=O (stereo not given) | 0 | 0 | –
13 | CN(c1nccnc1CNc1nc(Nc2ccc(C(=O)NCc3cn(CCOCCOCCNc4cccc5c4C(=O)N(C4CCC(=O)NC4=O)C5=O)nn3)cc2)ncc1C(F)(F)F)S(C)(=O)=O (stereo not given) | 60 | 32 | –
14 | CN(c1ncccc1CNc1nc(Nc2ccc(NC(=O)c3cn(CCCCCCCCNc4cccc5c4C(=O)N(C4CCC(=O)NC4=O)C5=O)nn3)cc2)ncc1C(F)(F)F)S(C)(=O)=O (stereo not given) | 93 | 67 | –
15 | CN(c1ncccc1CNc1nc(Nc2ccc(NC(=O)c3cn(CCOCCOCCCc4cccc5c4C(=O)N(C4CCC(=O)NC4=O)C5=O)nn3)cc2)ncc1C(F)(F)F)S(C)(=O)=O (stereo not given) | 90 | 62 | –
16 | CN(c1ncccc1CNc1nc(Nc2ccc(NC(=O)c3cn(CCOCCOCCOCCOCCNc4cccc5c4C(=O)N(C4CCC(=O)NC4=O)C5=O)nn3)cc2)ncc1C(F)(F)F)S(C)(=O)=O (stereo not given) | 82 | 30 | –
17 | CN(c1ncccc1CNc1nc(Nc2ccc(NC(=O)c3cn(CCOCCOCC#Cc4cccc5c4C(=O)N(C4CCC(=O)NC4=O)C5=O)nn3)cc2)ncc1C(F)(F)F)S(C)(=O)=O (stereo not given) | 90 | 62 | –
18 | CN(c1ncccc1CNc1nc(Nc2ccc(NC(=O)c3cn(CCCCCCCC#Cc4cccc5c4C(=O)N(C4CCC(=O)NC4=O)C5=O)nn3)cc2)ncc1C(F)(F)F)S(C)(=O)=O (stereo not given) | 90 | 62 | –
19 | CN(c1ncccc1CNc1nc(Nc2ccc(NC(=O)c3cn(CCCCCCCCCc4cccc5c4C(=O)N(C4CCC(=O)NC4=O)C5=O)nn3)cc2)ncc1C(F)(F)F)S(C)(=O)=O (stereo not given) | 85 | 40 | –
20 | CN(c1nccnc1CNc1nc(Nc2ccc(NC(=O)c3cn(CCOCCOCCOCCNc4cccc5c4C(=O)N(C4CCC(=O)NC4=O)C5=O)nn3)cc2)ncc1C(F)(F)F)S(C)(=O)=O (stereo not given) | 92 | 35 | –
21 | CN(c1nccnc1CNc1nc(Nc2ccc(NC(=O)c3cn(CCOCCOCCNc4cccc5c4C(=O)N(C4CCC(=O)NC4=O)C5=O)nn3)cc2)ncc1C(F)(F)F)S(C)(=O)=O (stereo not given) | 96 | 71 | –
22 | CN(c1ncccc1CNc1nc(Nc2ccc(NC(=O)c3cn(CCOCCNc4cccc5c4C(=O)N(C4CCC(=O)NC4=O)C5=O)nn3)cc2)ncc1C(F)(F)F)S(C)(=O)=O (stereo not given) | 92 | 40 | –
23 | CN(c1ncccc1CNc1nc(Nc2ccc(NC(=O)c3cn(CCCCCOCC#Cc4cccc5c4C(=O)N(C4CCC(=O)NC4=O)C5=O)nn3)cc2)ncc1C(F)(F)F)S(C)(=O)=O (stereo not given) | 90 | 62 | –
24 | CN(c1ncccc1CNc1ncc(C(F)(F)F)c(Nc2ccc(NC(=O)c3cn(CCOCCOCCNc4cccc5c4C(=O)N(C4CCC(=O)NC4=O)C5=O)nn3)cc2)n1)S(C)(=O)=O (stereo not given) | 2 | 0 | –
